Assay results from ChEMBL document CHEMBL1155261, “Synthesis and biological evaluation of SANT-2 and analogues as inhibitors of the hedgehog signaling pathway” (Bioorg Med Chem, 2009).

What was measured:
[1] = molecular target: Sonic hedgehog protein (Mus musculus) (UniProt Q62226); test: Ratio of compound IC50 to cyclopamine IC50 for inhibition of SHH in mouse Shh-Light2 cells; assay type: functional, cell-based; conditions: Shh Light II
[2] = tested on: Oryzias latipes; test: Teratogenic activity in Oryzias latipes CAB embryo assessed as induction of cyclopia phenotype at 0.01 to 100 uM; assay type: organism-based; conditions: in vivo
Outline: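 CAB-strain medaka kept at 26 °C on a 14:10 h light/dark cycle. Fertilized eggs exposed from 4–5 hpf to 5 days post fertilisation at 26 °C in tap water (pH 8–8.2) with 0.1% methylene blue. Compounds added from ethanol stocks at 1% final solvent; controls received 1% ethanol. Embryos inspected visually for cyclopia (reduced eye distance).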

[3] = tested on: Oryzias latipes; test: Teratogenic activity in Oryzias latipes embryo assessed as induction of cyclopia phenotype at 12.5 uM; assay type: organism-based; conditions: in vivo
Outline: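 Medaka (CAB strain) fertilized eggs, collected within 1–2 h post fertilization, exposed from 4–5 hpf to 5 days post fertilisation at 26 °C in tap water (pH 8–8.2) with 0.1% methylene blue; compounds added from ethanol stocks, final 1% ethanol, controls 1% ethanol. Tested range 0.01–100 µM. Embryos visually scored for cyclopia (reduced eye distance).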

SMILES | Ratio IC50 [1] | Activity [2] | Activity [3]
COc1ccccc1C(=O)Nc1ccc(Cl)c(-c2nc3ccccc3[nH]2)c1 | 1.5 |  | 
COc1cc(C(=O)Nc2ccc(Cl)c(-c3nc4ccccc4[nH]3)c2)cc(OC)c1OC |  | Non-toxic | 
O=C(Nc1ccc(Cl)c(-c2nc3ccccc3[nH]2)c1)c1ccc(F)cc1 | 5.2 |  | 
CCOc1cc(C(=O)Nc2ccc(Cl)c(-c3nc4ccccc4[nH]3)c2)cc(OCC)c1OCC |  | Non-toxic | 
CC1=C2C[C@H]3[C@@H](CC=C4C[C@@H](O)CC[C@@]43C)[C@@H]2CC[C@]12O[C@@H]1C[C@H](C)CN[C@H]1[C@H]2C [CYCLOPAMINE] | 11 | Non-toxic | Toxic
COc1ccc(C(=O)Nc2ccc(Cl)c(-c3nc4ccccc4[nH]3)c2)cc1 | 11 |  | 
O=C(Nc1ccc(Cl)c(-c2nc3ccccc3[nH]2)c1)c1ccc(Cl)cc1 | 5.9 |  | 

The next lines start with results.

Ratio IC50 [1] | SMILES | Activity [2] | Activity [3]
6.9 | CN(C)c1ccc(C(=O)Nc2ccc(Cl)c(-c3nc4ccccc4[nH]3)c2)cc1 |  | 
8 | O=C(Nc1ccc(Cl)c(-c2nc3ccccc3[nH]2)c1)c1ccccc1 |  | 
1 | CCOc1cc(C(=O)Nc2cccc(-c3nc4ccccc4[nH]3)c2)cc(OCC)c1OCC |  | 
7.1 | N#Cc1ccc(C(=O)Nc2ccc(Cl)c(-c3nc4ccccc4[nH]3)c2)cc1 |  | 
11 | O=C(Nc1ccc(Cl)c(-c2nc3ccccc3[nH]2)c1)c1cccc(C(F)(F)F)c1 | Non-toxic | 
